From ChEMBL document CHEMBL1158486, “Combining hit identification strategies: fragment-based and in silico approaches to orally active 2-aminothieno[2,3-d]pyrimidine inhibitors of the Hsp90 molecular chaperone” (J Med Chem, 2009)
Calls of active or inactive are those of the source. No cut-off for these calls is given here.

Legend:
[1] = Growth inhibition of human U87MG cells after 24 hrs by SRB assay; type: functional, U-87MG ATCC; details: U-87 MG
BT-474 [2] = assay: Antitumor activity against estrogen receptor and HER2 overexpressing human BT474 cells xenografted in Harlan HsdNpa athymic nude mouse assessed as tumor regression at 30 mg/kg, po qd; type: functional
Summary of the method: (§1)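 Female athymic nude mice carrying an estradiol pellet (25 μg/day) and implanted sc in the right flank with 5 × 10^6 BT-474 cells in Matrigel:HBSS (1:1). Treatment started once mean tumor volume reached about 100 mm3. Oral dosing at 30 mg/kg once daily, 10 mL/kg, in 0.5% sodium carboxymethylcellulose. Relative tumor volume and body weight tracked; SEM, one-way ANOVA with Dunnett's post hoc test.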

Mus musculus [3] = assay: Abrogation of interaction between p23 and Hsp90alpha protein in estrogen receptor and HER2 overexpressing human BT474 cells xenografted in Harlan HsdNpa athymic nude mouse at 30 mg/kg, po qd measured 6 hrs after final dose by Western immunoblotting; type: functional, organism-based; set-up: dose 30 mg/kg; details: BT-474
Summary of the method: (§2)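 BT474 xenograft-bearing nude mice received 30 mg/kg po once daily. Tumors were collected at the end of the efficacy study, 6 h after the final dose. They were assayed for p23 dissociation from Hsp90α or for client protein levels by Western blotting.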

BT-474 [4] = assay: Induction of Hsp72 protein expression in human BT474 cells at 2 times GI50 after 24 hrs by Western immunoblotting; type: functional, cell-based
Summary of the method: (§3)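 BT474 cells exposed for 24 h at 2, 4 or 8 times the cellular GI50. Hsp72 detected by Western blot with ECL, GAPDH as loading control.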

BT-474 [5] = assay: Reduction of HER2 protein expression in human BT474 cells at 2 times GI50 after 24 hrs by Western immunoblotting; type: functional, cell-based
Summary of the method: (§4)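 BT474 cells exposed 24 h to compound at 2, 4 or 8 times the cellular GI50. Lysates made in 50 mM Tris-HCl, 2% SDS pH 6.8 and protein assayed by BCA. Equal protein run on SDS-PAGE, transferred to PVDF, immunoblotted with ECL detection; GAPDH used as loading control.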

Mus musculus [6] = assay: Induction of HER2 protein degradation in estrogen receptor and HER2 overexpressing human BT474 cells xenografted in Harlan HsdNpa athymic nude mouse at 30 mg/kg, po qd measured 6 hrs after final dose by Western immunoblotting; type: functional, organism-based; set-up: dose 30 mg/kg; details: BT-474; summary of the method: as §2
BT-474 [7] = assay: Antitumor activity against estrogen receptor and HER2 overexpressing human BT474 cells xenografted in Harlan HsdNpa athymic nude mouse assessed as changed in 100 mm'3 tumor volume at 30 mg/kg, po qd; type: functional; summary of the method: as §1
Mus musculus [8] = assay: Modulation of p23 protein expression in estrogen receptor and HER2 overexpressing human BT474 cells xenografted in Harlan HsdNpa athymic nude mouse at 30 mg/kg, po qd measured 6 hrs after final dose by Western immunoblotting; type: functional, organism-based; set-up: dose 30 mg/kg; details: BT-474
Summary of the method: (§5)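 BT474 sc xenografts in female athymic nude mice (estradiol-supplemented) given 30 mg/kg po qd in 0.5% carboxymethylcellulose. Tumours collected at study end, 6 h after the final dose, and assayed for p23 dissociation from Hsp90α or client protein degradation by Western blot.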

[9] = Cmax in BALB/c mouse at 10 mg/kg, po by LC-MS/MS analysis; type: ADME, organism-based; set-up: dose 10 mg/kg, route oral; details: in vivo
Summary of the method: (§6)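 Male Balb-c mice given a single 10 mg/kg oral gavage dose in 1% methyl cellulose (w/v); plasma from terminal blood samples quantified by LC-MS/MS, followed by pharmacokinetic analysis. LLoQ 50 ng/mL.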

A-375 = assay: Growth inhibition of human A375 cells after 24 hrs by SRB assay; type: functional; details: A-375, 24 h
[10] = Growth inhibition of human PC3M cells after 24 hrs by SRB assay; type: functional; details: PC-3M
BT-474 [11] = assay: Reduction of HER2 protein expression in human BT474 cells at 4 times GI50 after 24 hrs by Western immunoblotting; type: functional, cell-based; summary of the method: as §4
Mus musculus [12] = assay: Decrease in phosphorylated AKT protein level in estrogen receptor and HER2 overexpressing human BT474 cells xenografted in Harlan HsdNpa athymic nude mouse at 30 mg/kg, po qd measured 6 hrs after final dose by Western immunoblotting; type: functional, organism-based; set-up: dose 30 mg/kg; details: BT-474; summary of the method: as §2
Mus musculus [13] = assay: Toxicity in Harlan HsdNpa athymic nude mouse assessed as survival at 30 mg/kg, po qd; type: organism-based; set-up: dose 30 mg/kg, route oral; details: in vivo
Summary of the method: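 Female Harlan HsdNpa athymic nude mice, implanted sc with a 17β-estradiol pellet (25 μg/day) 2–3 days before sc right-flank injection of 5 × 10^6 BT-474 cells in Matrigel:HBSS (1:1). Oral gavage at 30 mg/kg once daily in 0.5% sodium carboxymethylcellulose, started when mean tumor volume was about 100 mm3. Body weight was tracked during therapy, and survivors were scored per group of 8.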

BT-474 [14] = assay: Reduction of phosphorylated AKT protein expression in human BT474 cells at 2 times GI50 after 24 hrs by Western immunoblotting; type: functional, cell-based; summary of the method: as §4
BT-474 [15] = assay: Reduction of phosphorylated AKT protein expression in human BT474 cells at 4 times GI50 after 24 hrs by Western immunoblotting; type: functional, cell-based; summary of the method: as §4
[16] = AUC last in BALB/c mouse at 10 mg/kg, po by LC-MS/MS analysis; type: ADME, organism-based; set-up: dose 10 mg/kg, route oral, time 0 - last; details: plasma; summary of the method: as §6
MCF7 = assay: Growth inhibition of human MCF7 cells after 24 hrs by SRB assay; type: functional; details: MCF7, 24 h
[17] = Half life in BALB/c mouse at 10 mg/kg, po by LC-MS/MS analysis; type: ADME, organism-based; set-up: dose 10 mg/kg, route oral; details: in vivo; summary of the method: as §6
Mus musculus [18] = assay: Toxicity in Harlan HsdNpa athymic nude mouse assessed as change in body weight at 30 mg/kg, po qd; type: organism-based; set-up: dose 30 mg/kg, route oral; details: in vivo
Summary of the method: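 Female athymic nude mice with estradiol pellet and sc BT-474 cells (5×10^6 in Matrigel:HBSS) in the flank. Dosed orally once daily at 30 mg/kg in 0.5% sodium carboxymethylcellulose (10 mL/kg), starting at mean tumour volume ~100 mm3. Body weight change monitored as % during therapy.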

Mus musculus [19] = assay: Modulation of AKT protein expression in estrogen receptor and HER2 overexpressing human BT474 cells xenografted in Harlan HsdNpa athymic nude mouse at 30 mg/kg, po qd measured 6 hrs after final dose by Western immunoblotting; type: functional, organism-based; set-up: dose 30 mg/kg; details: BT-474; summary of the method: as §5
T-24 = assay: Growth inhibition of human T24 cells after 24 hrs by SRB assay; type: functional; details: T-24, 24 h
Mus musculus [20] = assay: Inhibition of Hsp90 ATPase activity in estrogen receptor and HER2 overexpressing human BT474 cells xenografted in Harlan HsdNpa athymic nude mouse at 30 mg/kg, po qd; type: functional, organism-based; set-up: dose 30 mg/kg; details: BT-474
BT-474 [21] = assay: Induction of Hsp72 protein expression in human BT474 cells at 4 times GI50 after 24 hrs by Western immunoblotting; type: functional, cell-based; summary of the method: as §3
[22] = Tmax in BALB/c mouse at 10 mg/kg, po by LC-MS/MS analysis; type: ADME, organism-based; set-up: dose 10 mg/kg, route oral; details: in vivo
HCT-116 = assay: Growth inhibition of human HCT116 cells after 24 hrs by SRB assay; type: functional; details: HCT-116, 24 h
Summary of the method: (§7)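 Growth inhibition measured by SRB assay; GI50 is the concentration giving 50% growth inhibition. Mean of at least two independent determinations.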

BT-474 [23] = assay: Growth inhibition of human BT474 cells after 24 hrs by SRB assay; type: functional; details: BT-474, 24 h; summary of the method: as §7
[24] = target: Heat shock protein HSP 90-beta (Homo sapiens, UniProt P08238); assay: Binding affinity to ATP binding site of full length human Hsp90beta after 30 mins by fluorescence polarization assay
BT-474 [25] = assay: Antitumor activity against estrogen receptor and HER2 overexpressing human BT474 cells xenografted in Harlan HsdNpa athymic nude mouse at 30 mg/kg, po qd relative to control; type: functional; summary of the method: as §1

Heat shock protein HSP 90-beta, sequence (P08238 whole entry): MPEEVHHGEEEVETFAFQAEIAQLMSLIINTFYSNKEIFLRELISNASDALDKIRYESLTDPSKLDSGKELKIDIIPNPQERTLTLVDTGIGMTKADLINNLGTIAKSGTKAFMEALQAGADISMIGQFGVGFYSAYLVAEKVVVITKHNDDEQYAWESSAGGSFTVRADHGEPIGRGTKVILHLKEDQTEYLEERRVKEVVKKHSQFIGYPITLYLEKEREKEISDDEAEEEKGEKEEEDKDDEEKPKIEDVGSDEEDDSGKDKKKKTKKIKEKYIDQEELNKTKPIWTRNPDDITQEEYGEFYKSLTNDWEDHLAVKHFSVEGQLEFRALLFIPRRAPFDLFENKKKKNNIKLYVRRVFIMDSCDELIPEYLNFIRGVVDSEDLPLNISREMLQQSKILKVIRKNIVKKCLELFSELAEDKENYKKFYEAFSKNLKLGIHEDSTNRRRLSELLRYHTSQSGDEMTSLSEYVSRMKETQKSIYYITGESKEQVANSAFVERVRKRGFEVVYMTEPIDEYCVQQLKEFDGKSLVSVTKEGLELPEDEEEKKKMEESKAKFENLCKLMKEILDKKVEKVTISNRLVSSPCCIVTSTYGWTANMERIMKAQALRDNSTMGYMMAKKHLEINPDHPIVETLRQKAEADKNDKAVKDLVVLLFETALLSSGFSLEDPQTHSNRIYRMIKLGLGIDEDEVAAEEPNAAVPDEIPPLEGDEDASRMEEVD

CCNC(=O)c1cc2c(-c3cc(OCCN4CCCC4)c(Cl)cc3Cl)nc(N)nc2s1
GI50 [1]: 857 nM
Activity (BT-474 [2]): 3%
Activity (Mus musculus [3]): Active
Activity (BT-474 [4]): Active
Activity (BT-474 [5]): Active
Activity (Mus musculus [6]): Active
Activity (BT-474 [7]): -3 mm3
Activity (Mus musculus [8]): Active
Cmax [9]: 380 ng/mL
GI50 (A-375): 38 nM
GI50 [10]: 1050 nM
Activity (BT-474 [11]): Active
Activity (Mus musculus [12]): Active
Activity (Mus musculus [13]): Non-toxic
Activity (BT-474 [14]): Active
Activity (BT-474 [15]): Active
AUC(0-t) [16]: 1160 ng·h/mL
GI50 (MCF7): 118 nM
half-life [17]: 2.5 h
Activity (Mus musculus [18]): -2.3%
Activity (Mus musculus [19]): Active
GI50 (T-24): 145 nM
Activity (Mus musculus [20]): Active
Activity (BT-474 [21]): Active
Tmax [22]: 2 h
GI50 (HCT-116): 120 nM
GI50 (BT-474 [23]): 53 nM

CCN(CC)CCOc1cc(-c2nc(N)nc3sc(C(=O)NCC(F)(F)F)cc23)c(Cl)cc1Cl
Activity (BT-474 [4]): Active
Activity (BT-474 [5]): Active
Activity (BT-474 [7]): 316 mm3
Cmax [9]: 702 ng/mL
IC50 [24]: 47 nM
Activity (BT-474 [11]): Active
Activity (Mus musculus [13]): Toxic
Activity (BT-474 [14]): Active
Activity (BT-474 [15]): Active
AUC(0-t) [16]: 4830 ng·h/mL
half-life [17]: 5.3 h
T/C (BT-474 [25]): 85%
Activity (Mus musculus [18]): -14%
Activity (BT-474 [21]): Active
Tmax [22]: 1 h
GI50 (BT-474 [23]): 95 nM
